# Activity calls are given as the source filed them. The calls are words filed in the database; no cut-off is given here.
# Columns and labels:
# [1] = AUC (0 to 8 hrs) in Wistar rat at 0.5 mg/kg, iv by LC-MS/MS analysis; assay type: ADME, organism-based; parameters: time < 8 hr, dose 0.5 mg/kg, route intravenous; settings: in vivo
# Outline: (§1)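 Male Wistar rats with jugular vein catheter, fasted overnight; dosed p.o. by gavage in olive oil or i.v. via catheter in 50% DMSO. Blood drawn from conscious unrestrained rats 5 min before dosing, then 5, 15, 30 min and 1–8 h after. Volume replaced with heparinized saline. Rats fed after 4 h sample. n = 3 per route.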
# [2] = Volume of distribution in Wistar rat at 0.5 mg/kg, iv by LC-MS/MS analysis; assay type: ADME, organism-based; settings: in vivo; outline: as §1
# [3] = Elimination half-life in Wistar rat at 0.5 mg/kg, iv by LC-MS/MS analysis; assay type: ADME, organism-based; settings: in vivo, read-out: beta t1/2; outline: as §1
# [4] = biological target: T1, C3a anaphylatoxin chemotactic receptor (Homo sapiens, UniProt Q16581); test: Agonist activity at C3a receptor in human MDM cells assessed as induction of intracellular calcium release measured at 1 sec interval for => 200 secs by Fluo-3 AM dye-based FLIPR assay; assay type: cell-based
# T1 sequence (Q16581 whole entry): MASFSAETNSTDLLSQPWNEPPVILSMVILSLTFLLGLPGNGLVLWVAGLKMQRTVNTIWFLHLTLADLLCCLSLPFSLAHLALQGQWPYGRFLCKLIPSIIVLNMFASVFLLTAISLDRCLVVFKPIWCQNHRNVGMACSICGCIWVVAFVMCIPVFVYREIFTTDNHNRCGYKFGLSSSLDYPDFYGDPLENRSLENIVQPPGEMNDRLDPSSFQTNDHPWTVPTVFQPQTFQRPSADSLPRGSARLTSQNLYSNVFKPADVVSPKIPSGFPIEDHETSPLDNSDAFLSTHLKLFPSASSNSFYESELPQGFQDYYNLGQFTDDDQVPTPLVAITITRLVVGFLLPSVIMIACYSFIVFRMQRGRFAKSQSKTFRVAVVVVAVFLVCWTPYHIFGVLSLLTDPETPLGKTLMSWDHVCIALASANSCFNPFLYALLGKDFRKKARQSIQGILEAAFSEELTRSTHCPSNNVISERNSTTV
# Outline: (§2)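 HMDMs were differentiated from CD14⁺ monocytes with M-CSF (100 ng/mL) for 7 days and seeded overnight at 5 × 10⁴ cells/well. Cells were loaded with 4 μM Fluo-3 AM for 1 h at 37 °C, then placed in HBSS with 2.5 mM probenecid and 20 mM HEPES, pH 7.4. Agonist was added on FLIPR and read at ex 495/em 520 nm. EC50 is relative to the maximum from 1 μM C3a; n ≥ 3.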
# [5] = biological target: T1, C3a anaphylatoxin chemotactic receptor; test: (§3) Antagonist activity at C3a receptor in human MDM cells assessed as inhibition of C3a-induced intracellular calcium release preincubated for 30 mins followed by C3a addition and measured at 1 sec interval for => 200 secs by Fluo-3 AM dye-based FLIPR assay; assay type: functional, cell-based; settings: read-out: IC50
# Outline: (§4)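 Macrophages were derived from CD14⁺ monocytes (M-CSF, 7 days) and dye-loaded with 4 μM Fluo-3 AM for 1 h at 37 °C in HBSS/probenecid/HEPES, pH 7.4. Antagonist was preincubated for 30 min at 37 °C before addition of synthetic full-length human C3a (100 nM). FLIPR fluorescence was read at ex 495/em 520 nm. Percent response was plotted against log concentration; n ≥ 3.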
# [6] = Stability of the compound in rat plasma at 1 mM measured after 4 hrs by LC-MS analysis; assay type: ADME, cell-free
# Outline: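 Compound added to rat plasma from 1 mM DMSO stock (stock concentration) and incubated at 37 °C. Samples taken at 0, 5, 15, 30, 60, 120 and 240 min, quenched in MeCN/H₂O 9:1, centrifuged and analyzed by LC-MS. Plasma activity checked with SLIGRL-NH₂.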
# [7] = Stability of the compound in rat liver microsomes at 1 uM preincubated for 5 mins followed by NADPH addition and measured after 1 hr by LC-MS/MS analysis; assay type: ADME, Microsome
# Outline: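 Compound at 1 μM in 100 mM phosphate buffer, pH 7.4 (0.1% DMSO), was incubated with rat liver microsomes […] at 37 °C before further NADPH was added. Aliquots taken at 0, 5, 15, 30 and 60 min were quenched in MeCN/H₂O (9:1), centrifuged and analysed by LC-MS/MS. Microsomal activity was confirmed in parallel with SLIGRL-NH₂; n = 3.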
# [8] = Clearance in Wistar rat at 0.5 mg/kg, iv by LC-MS/MS analysis; assay type: ADME, organism-based; settings: in vivo; outline: as §1
# [9] = AUC (0 to 8 hrs) in Wistar rat at 10 mg/kg, po by LC-MS/MS analysis; assay type: ADME, organism-based; parameters: dose 10 mg/kg, time < 8 hr, route oral; settings: in vivo; outline: as §1
# [10] = Tmax in Wistar rat at 10 mg/kg, po by LC-MS/MS analysis; assay type: ADME, organism-based; settings: in vivo; outline: as §1
# [11] = Cmax in Wistar rat at 10 mg/kg, po by LC-MS/MS analysis; assay type: ADME, organism-based; parameters: dose 10 mg/kg, route oral; settings: in vivo; outline: as §1
# Rattus norvegicus [12] = test: Antiinflammatory activity in Wistar rat model of BR103-induced paw edema assessed as reduction in hind paw swelling at 10 mg/kg, po administered via gavage pretreated for 2 hrs followed by BR103 challenge and measured after 30 mins by digital caliper method relative to control; assay type: functional; parameters: scale not given: the % may be the effect or the level left
# Outline: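 Male Wistar rats were given antagonist at 10 mg/kg by oral gavage in olive oil 2 h before intraplantar BR103 (350 μg in 100 μL of 5% DMSO). Sham paws received vehicle; sham and control rats received olive oil only. Paw thickness and width were measured with digital calipers at 0, 0.5, 1 and 2 h after agonist; n = 3 per group.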
# [13] = biological target: T2, C3a anaphylatoxin chemotactic receptor (Homo sapiens) (UniProt Q16581); test: as §3; assay type: functional, cell-based; outline: as §4
# T2 sequence (whole entry): T1 sequence (Q16581 whole entry)
# [14] = biological target: T2, C3a anaphylatoxin chemotactic receptor (Homo sapiens); test: Potency index, ratio of SB290157 IC50 to test compound IC50 for antagonist activity at C3a receptor in human MDM cells; assay type: cell-based
# [15] = biological target: T3, C5a anaphylatoxin chemotactic receptor 1 (Homo sapiens) (UniProt P21730); test: Antagonist activity at C5a receptor in human MDM cells assessed as inhibition of C5a-induced intracellular calcium release preincubated for 30 mins followed by C5a addition and measured at 1 sec interval for => 200 secs by Fluo-3 AM dye-based FLIPR assay; assay type: functional, cell-based
# T3 sequence (whole entry): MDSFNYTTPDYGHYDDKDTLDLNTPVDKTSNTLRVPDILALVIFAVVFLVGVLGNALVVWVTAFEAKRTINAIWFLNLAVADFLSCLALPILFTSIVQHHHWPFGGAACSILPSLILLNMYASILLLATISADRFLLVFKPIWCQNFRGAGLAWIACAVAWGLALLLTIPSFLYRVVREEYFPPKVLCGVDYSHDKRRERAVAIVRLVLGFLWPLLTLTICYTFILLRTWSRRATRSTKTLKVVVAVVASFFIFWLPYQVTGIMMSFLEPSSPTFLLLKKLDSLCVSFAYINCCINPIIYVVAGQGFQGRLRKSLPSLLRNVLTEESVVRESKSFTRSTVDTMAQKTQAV
# Outline: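 HMDMs from CD14+ monocytes after 7 days in M-CSF; 5 × 10⁴ cells/well seeded overnight. Cells loaded 1 h at 37 °C with 4 μM Fluo-3 AM, then washed into HBSS with 2.5 mM probenecid and 20 mM HEPES, pH 7.4. Antagonist preincubated 30 min at 37 °C before C5a. Fluorescence (ex 495/em 520 nm) read every 1 s for ≥200 s.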
# [16] = Stability of the compound in rat liver microsomes assessed as compound degradation at 1 uM preincubated for 5 mins followed by NADPH addition and measured after 1 hr by LC-MS/MS analysis; assay type: ADME, Microsome; settings: read-out: Drug degradation
# Outline: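 Compound at 1 μM in 100 mM phosphate buffer pH 7.4 with 0.1% DMSO was mixed with rat liver microsomes and preincubated 5 min at 37 °C before NADPH was added. Samples taken at 0, 5, 15, 30 and 60 min, quenched in MeCN/H₂O 9:1 and analyzed by LC-MS/MS. Microsome activity checked with SLIGRL-NH₂; n = 3.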
# [17] = biological target: T2, C3a anaphylatoxin chemotactic receptor (Homo sapiens); test: (§5) Antagonist at C3a receptor in human LAD2 cells assessed as inhibition of C3a-induced beta-hexosaminidase release preincubated for 30 mins followed by C3a addition; assay type: cell-based
# Outline: (§6)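 LAD2 mast cells grown with SCF, 1 × 10⁴ cells/well seeded overnight and presensitized overnight with IgE (100 ng/mL). Compounds preincubated 30 min at 37 °C in 0.1 M HEPES pH 7.4, then C3a added and β-hexosaminidase release measured. IC50 is concentration inhibiting 50% of release induced by 100 nM C3a; n ≥ 3.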
# [18] = biological target: T1, C3a anaphylatoxin chemotactic receptor; test: as §5; assay type: cell-based; outline: as §6
# [19] = biological target: T2, C3a anaphylatoxin chemotactic receptor (Homo sapiens); test: Potency index, ratio of SB290157 IC50 to test compound IC50 for antagonist activity at C3a receptor in human LAD2 cells assessed as inhibition of C3a-induced beta-hexosaminidase release; assay type: cell-based
# [20] = AUC (0 to 8 hrs) in Wistar rat at 1 mg/kg, iv by LC-MS/MS analysis; assay type: ADME, organism-based; parameters: time < 8 hr, dose 1 mg/kg, route intravenous; settings: in vivo; outline: as §1
# [21] = Volume of distribution in Wistar rat at 1 mg/kg, iv by LC-MS/MS analysis; assay type: ADME, organism-based; settings: in vivo; outline: as §1
# [22] = Elimination half-life in Wistar rat at 1 mg/kg, iv by LC-MS/MS analysis; assay type: ADME, organism-based; settings: in vivo, read-out: beta t1/2; outline: as §1
# [23] = Clearance in Wistar rat at 1 mg/kg, iv by LC-MS/MS analysis; assay type: ADME, organism-based; settings: in vivo; outline: as §1
# [24] = biological target: T1, C3a anaphylatoxin chemotactic receptor; test: Partial agonist activity at C3a receptor in human MDM cells assessed as induction of intracellular calcium release at higher concentration measured at 1 sec interval for => 200 secs by Fluo-3 AM dye-based FLIPR assay relative to control; assay type: cell-based; outline: as §2
# [25] = biological target: T2, C3a anaphylatoxin chemotactic receptor (Homo sapiens); test: Displacement of Eu-DTPA-C3a from Galpha16-coupled C3a receptor (unknown origin) expressed in HEK293 cells measured after 60 mins by time-resolved fluorescence assay; assay type: cell-based
# Rattus norvegicus [26] = test: Antiinflammatory activity in Wistar rat model of BR103-induced paw edema assessed as reduction in hind paw swelling at 30 mg/kg, po administered via gavage pretreated for 4 hrs followed by BR103 challenge and measured after 30 mins by digital caliper method relative to control; assay type: functional; parameters: scale not given: the % may be the effect or the level left
# Outline: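 For duration of action, antagonist was given at 30 mg/kg by oral gavage in olive oil at 1, 2, 4, 6, 8 or 12 h before intraplantar BR103 (350 μg/paw) in male Wistar rats. Controls received olive oil 2 h before challenge. Paw thickness and width were measured with calipers at 0 and 0.5 h; n = 3 per group.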
smiles,measurement,setting,value
N=C(N)NCCC[C@H](NC(=O)c1ccc(C(c2ccc(Cl)cc2)c2ccc(Cl)cc2)s1)C(=O)O,AUC(0-t) at 8 h,[1],1800 ng·h/mL
same,Vd,[2],0.3 L
same,half-life,[3],1.02 h
same,EC50,[4]; read-out: EC50,> 100000 nM
same,EC50,[4]; read-out: pEC50 (converted),> 100000 nM
same,IC50,[5],30 nM
same,Stability,[6],Stable
same,Stability,[7],Stable
same,clearance,[8],4.6 mL/min/kg
same,AUC(0-t) at 8 h,[9],814 ng·h/mL
same,Tmax,[10],4 h
same,Cmax,[11],143 ng/mL
same,Activity,Rattus norvegicus [12],45%
Cc1cc(C(c2ccccc2)c2ccccc2)sc1C(=O)N[C@@H](CCCNC(=N)N)C(=O)O,EC50,[4]; read-out: EC50,> 100000 nM
same,EC50,[4]; read-out: pEC50 (converted),> 100000 nM
same,inhibition,[13],Dose-dependent effect
same,IC50,[5],7 nM
same,Ratio IC50,[14],100
same,inhibition,[15],inactive
same,Stability,[6],Stable
same,"metabolised at 1 h, 1 µM",[16],40%
same,inhibition,[17],Dose-dependent effect
same,IC50,[18],2 nM
same,Ratio IC50,[19],100
same,AUC(0-t) at 8 h,[9],90 ng·h/mL
same,Tmax,[10],4 h
same,Cmax,[11],23 ng/mL
same,AUC(0-t) at 8 h,[20],779 ng·h/mL
same,Vd,[21],0.7 L
same,half-life,[22],0.75 h
same,clearance,[23],18 mL/min/kg
same,Activity,Rattus norvegicus [12],49%
N=C(N)NCCC[C@H](NC(=O)c1ccc(C(c2ccccc2)c2ccccc2)s1)C(=O)O,AUC(0-t) at 8 h,[1],811 ng·h/mL
same,Vd,[2],0.4 L
same,half-life,[3],0.533 h
same,EC50,[4]; read-out: EC50,> 100000 nM
same,EC50,[4]; read-out: pEC50 (converted),> 100000 nM
same,Activity,[24],30 to 80%
same,IC50,[5],85 nM
same,Ratio IC50,[14],15
same,inhibition,[25],Dose-dependent effect
same,inhibition,[15],inactive
same,Stability,[6],Stable
same,"metabolised at 1 h, 1 µM",[16],60%
same,inhibition,[17],Dose-dependent effect
same,IC50,[18],4 nM
same,Ratio IC50,[19],100
same,clearance,[8],10.3 mL/min/kg
same,AUC(0-t) at 8 h,[9],436 ng·h/mL
same,Tmax,[10],3.5 h
same,Cmax,[11],91 ng/mL
same,Activity,Rattus norvegicus [12],20%
same,Activity,Rattus norvegicus [26],<=60%

# — ChEMBL document CHEMBL4376878, “Potent Thiophene Antagonists of Human Complement C3a Receptor with Anti-Inflammatory Activity” (J Med Chem, 2020)
